Source: ChEMBL document CHEMBL1133383, “Synthesis and enzyme inhibitory activities of a series of lipidic diamine and aminoalcohol derivatives on cytosolic and secretory phospholipases A2” (Bioorg Med Chem Lett, 2000)

Experiments:
[1] = target: T1, Phospholipase A2, membrane associated (Homo sapiens) (UniProt P14555); experiment: (§1) Inhibition of secretory PLA2 activity in human recombinant synovial enzyme using [3H]oleate labelled membranes at a concentration of 10 uM
T1 sequence (whole entry): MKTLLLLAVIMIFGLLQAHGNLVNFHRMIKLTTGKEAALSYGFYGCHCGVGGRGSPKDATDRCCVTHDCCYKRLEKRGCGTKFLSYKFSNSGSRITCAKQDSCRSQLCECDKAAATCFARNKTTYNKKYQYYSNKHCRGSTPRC
In short: (§2)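 Secretory PLA2 activity was measured using autoclaved [3H]oleate-labelled membranes as substrate. The enzyme was either group II human recombinant synovial PLA2 or group I porcine pancreatic PLA2. Percent inhibition at a single concentration is reported as mean ± SEM (n=6), with significance marked at P<0.05 and P<0.01.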

[2] = target: Phospholipase A2 (Homo sapiens) (UniProt P04054); settings: Naja naja; 10 uM
[3] = target: Phospholipase A2 (Homo sapiens) (UniProt P04054); settings: Apis mellifera; 10 uM
[4] = target: T2, Cytosolic phospholipase A2 (Mus musculus) (UniProt P47713); experiment: (§3) Effect on cytosolic Phospholipase A2 (PLA2) activity at a concentration of 100 uM
T2 sequence (whole entry): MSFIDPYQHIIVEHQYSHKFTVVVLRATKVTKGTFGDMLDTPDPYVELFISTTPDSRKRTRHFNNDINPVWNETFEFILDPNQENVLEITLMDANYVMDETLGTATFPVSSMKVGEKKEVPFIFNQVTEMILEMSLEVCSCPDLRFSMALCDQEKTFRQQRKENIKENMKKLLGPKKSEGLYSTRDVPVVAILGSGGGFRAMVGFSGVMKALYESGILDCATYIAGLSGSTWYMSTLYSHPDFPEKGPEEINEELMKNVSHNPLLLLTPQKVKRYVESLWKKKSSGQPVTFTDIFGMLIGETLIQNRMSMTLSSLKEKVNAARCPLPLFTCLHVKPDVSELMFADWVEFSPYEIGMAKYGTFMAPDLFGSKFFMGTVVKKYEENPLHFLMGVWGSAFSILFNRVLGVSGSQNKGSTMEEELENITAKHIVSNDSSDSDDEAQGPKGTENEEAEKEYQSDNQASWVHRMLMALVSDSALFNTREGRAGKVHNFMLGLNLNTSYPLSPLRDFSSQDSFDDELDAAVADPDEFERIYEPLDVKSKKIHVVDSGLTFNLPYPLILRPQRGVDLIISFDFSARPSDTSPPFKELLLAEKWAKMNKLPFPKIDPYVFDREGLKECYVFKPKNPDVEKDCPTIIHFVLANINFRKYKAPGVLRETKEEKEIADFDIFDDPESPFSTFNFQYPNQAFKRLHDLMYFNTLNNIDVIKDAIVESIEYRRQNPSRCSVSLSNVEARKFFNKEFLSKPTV
In short: (§4)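 Group IV cytosolic PLA2 from the RAW 264.7 macrophage line. Percent inhibition was measured at a single test concentration and reported as mean ± SEM (n=6). IC50 was determined only for compounds reaching 50% inhibition at that concentration.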

[5] = target: T3, Phospholipase A2, membrane associated (Homo sapiens, UniProt P14555); experiment: as §1; in short: as §2
T3 sequence (P14555 whole entry): T1 sequence (whole entry)

[6] = target: T4, Cytosolic phospholipase A2 (Mus musculus, UniProt P47713); experiment: as §3; in short: as §4
T4 sequence (P47713 whole entry): T2 sequence (whole entry)

Chain of Phospholipase A2 (Homo sapiens) (P04054 23-148 limits assumed): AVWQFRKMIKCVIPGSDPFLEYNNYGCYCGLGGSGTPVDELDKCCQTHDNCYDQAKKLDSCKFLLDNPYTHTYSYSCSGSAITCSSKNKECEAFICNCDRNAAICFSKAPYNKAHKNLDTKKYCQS

Row | SMILES | I [4] | IC50 [6] | other results
1 | CCCCCCCCCCCCCCC(CO)NCC (centres undefined) | 25.2% |  | I [1]: 80%; I [2]: 62.6%; I [3]: 63.5%; IC50 [5]: 3.7 µM
2 | CCCCCCCCCCCCCCC(N)CN(CC)CC (centres undefined) | 90.6% | 11.9 µM | I [1]: 82.7%; I [2]: 51.5%; I [3]: 57.6%; IC50 [5]: 5.6 µM
3 | CCCCCCCCCCCCCCC(N)CN(CC(=O)OCC)CC(=O)OCC (centres undefined) | 43.9% |  | 
4 | CCCCCCCCCCCCCCC(COCc1ccccc1)N(CC)CC (centres undefined) | 1.9% |  | 
5 | CCCCCCCCCCCCCCC(=O)NC(CCCCCCCCCCCCCC)COC(=O)CCCCCC (centres undefined) | 0.5% |  | 
6 | CCCCCCCCCCCCCCC(COC(=O)CCCCCC)NC(=O)CCCCCC (centres undefined) | 2.3% |  | 
7 | CCCCCCCCCCCCCCC(COCc1ccccc1)NC(=O)CCCC(=O)O (centres undefined) | 84.8% | 10.5 µM | 
8 | CCCCCCCCCCCCCCC(COCc1ccccc1)NC(=O)/C=C/C(=O)O (centres undefined) | 60.7% | 69.5 µM | 
9 | CCCCCCCCCCCCCCC(=O)NC(CCCCCCCCCCCCCC)COC(=O)CCCCCCCCCCCCCC (centres undefined) | 5.1% |  | 
10 | CCCCCCCCCCCCCCC(COCc1ccccc1)NCC (centres undefined) | 0% |  | 

Now from value to molecule, other results behind:

Row | I [4] | IC50 [6] | SMILES | other results
11 | 0% |  | CCCCCCCCCCCCCCC(CNCC(=O)OCC)NC(=O)OC(C)(C)C (centres undefined) | 
12 | 0% |  | CCCCCCCCCCCCCCC(N)CNC(=O)CCCC(=O)O (centres undefined) | 
13 | 67.7% | 11.7 µM | CCCCCCCCCCCCCCCC(=O)C(F)(F)F | 
14 | 72% | 62.8 µM | CCCCCCCCCCCCCCC(COCc1ccccc1)NC(=O)CCC(=O)O (centres undefined) | 
15 | 25% |  | CCCCCCCCCCCCCCC(CO)NCC(=O)O (centres undefined) | 
16 | 0% |  | CCCCCCCCCCCCCCC(CO)NC(=O)CCCC(=O)O (centres undefined) | 
